Apaf-1 inh: inhibitors of human Apaf-1 apoptosome, primary screen, biochemical, DEVD-Rh110 fluorescence, uHTS | Apoptotic protease-activating factor 1 (Homo sapiens), O14727 | reconstituted apoptosome caspase-3 activity | inhibition, % at 20 µM | 330,000 tested, 0.71% active; active = inhibition of at least 40% at 20 µM;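 note: plate controls were DMSO wells for no effect and DEVD-CHO caspase inhibitor wells for full effect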
Target sequence (O14727 whole entry, looked up): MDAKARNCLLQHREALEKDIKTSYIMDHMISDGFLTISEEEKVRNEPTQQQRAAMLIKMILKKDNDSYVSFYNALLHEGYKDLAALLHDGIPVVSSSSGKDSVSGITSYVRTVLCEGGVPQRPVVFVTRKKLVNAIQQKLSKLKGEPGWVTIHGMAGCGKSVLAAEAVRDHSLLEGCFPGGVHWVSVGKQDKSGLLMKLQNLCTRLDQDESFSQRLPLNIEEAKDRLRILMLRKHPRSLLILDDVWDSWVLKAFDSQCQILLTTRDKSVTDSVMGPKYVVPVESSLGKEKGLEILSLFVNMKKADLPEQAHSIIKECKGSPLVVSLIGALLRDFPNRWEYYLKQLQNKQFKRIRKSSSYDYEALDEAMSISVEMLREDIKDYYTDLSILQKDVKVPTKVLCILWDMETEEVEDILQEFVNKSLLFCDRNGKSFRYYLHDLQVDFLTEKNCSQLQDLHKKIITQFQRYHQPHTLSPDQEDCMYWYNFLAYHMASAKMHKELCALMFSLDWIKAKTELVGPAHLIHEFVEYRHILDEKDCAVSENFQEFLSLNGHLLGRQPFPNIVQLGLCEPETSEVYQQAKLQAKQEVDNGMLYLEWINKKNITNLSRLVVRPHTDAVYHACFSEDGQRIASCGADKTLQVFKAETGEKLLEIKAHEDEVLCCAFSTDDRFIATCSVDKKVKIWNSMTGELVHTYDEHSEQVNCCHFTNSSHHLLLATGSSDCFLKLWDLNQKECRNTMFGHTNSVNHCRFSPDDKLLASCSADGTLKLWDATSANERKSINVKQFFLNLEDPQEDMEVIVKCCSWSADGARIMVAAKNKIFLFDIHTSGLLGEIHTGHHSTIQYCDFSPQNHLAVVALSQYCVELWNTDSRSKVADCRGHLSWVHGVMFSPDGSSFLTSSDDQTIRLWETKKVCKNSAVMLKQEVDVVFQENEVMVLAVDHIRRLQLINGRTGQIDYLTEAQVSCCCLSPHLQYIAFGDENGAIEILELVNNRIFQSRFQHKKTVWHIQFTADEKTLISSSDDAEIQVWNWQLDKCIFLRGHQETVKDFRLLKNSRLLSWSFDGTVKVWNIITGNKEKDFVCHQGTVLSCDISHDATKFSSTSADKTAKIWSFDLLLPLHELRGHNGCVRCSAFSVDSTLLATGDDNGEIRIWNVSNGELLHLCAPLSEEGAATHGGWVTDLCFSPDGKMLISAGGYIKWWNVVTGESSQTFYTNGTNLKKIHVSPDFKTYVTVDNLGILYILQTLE
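System: Apoptosome proteins | Medium: Hepes pH 7.5 with detergent and BSA | Also added: Cytochrome c trigger plus (Z-DEVD)2-Rh110 caspase-3 substrate | Incubation: 30 min compound preincubation, 50 min activation, room temperature | Detection: Rhodamine 110 fluorescence at Ex 480/Em 540 nm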
CHOP UPR activ: activators of apoptotic CHOP UPR arm, primary screen, cell-based, CHO-CHOP luciferase reporter, luminescence, uHTS; UPR activation; percent of tunicamycin response over DMSO baseline; activation, % at 10 µM; 330,000 tested, 0.34% active;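 active = at 10 µM dose, activation of 40% or more, normalized to positive control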;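 note: 100% = tunicamycin at 10 µg/mL and 0% = DMSO alone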
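measured by = luciferase luminescence | assay system = CHO-CHOP cells, stable luciferase reporter of PERK-eIF2a-CHOP signalling | amount = 500 reporter cells seeded per well | timing = 6 h compound exposure at 37 °C after overnight seeding | controls = positive tunicamycin 10 µg/mL, negative DMSO alone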
Mdm2-MdmX inh: inhibitors of human Mdm2-MdmX association, primary screen, cell-based, luminescence, split luciferase, SaOS-2, uHTS; AID 485346, 2010; 330,000 tested, 3% active; SaOS-2 split-luciferase Mdm2/MdmX complementation; Protein Mdm4 (Homo sapiens) + E3 ubiquitin-protein ligase Mdm2 (Homo sapiens), …; inhibition, % at 8 µM;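 active = inhibition of at least 50% at 8 µM in the primary screen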
UBC13 polyUb: UBC13 polyubiquitin chain formation inhibitors, primary screen, biochemical, TR-FRET, uHTS. Ubiquitin-conjugating enzyme E2 N (Homo sapiens), P61088. inhibition, % at 20 µM. 330,000 tested, 0.47% active. AID 485273, 2010; in the data active = inhibition above about 45%, passing the limit was not always enough; inconclusive = no clear call, values can overlap the other calls
UPR XBP1 act: activators of adaptive XBP1 UPR arm, primary screen, cell-based, CHO-XBP1 luciferase reporter, luminescence, uHTS; activation, % at 20 µM; 330,000 tested, 0.33% active; AID 463104, 2010; IRE1-XBP1 UPR activation; percent of tunicamycin response, DMSO as zero;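 active = versus positive control, 20 µM dose yields 30% or more activation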;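 note: 100% = tunicamycin at 10 µg/mL and 0% = DMSO only wells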
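incubation = overnight seeding at 37 °C, 6 h compound treatment at 37 °C | assay system = CHO-XBP1 cells stably carrying IRE1-XBP1-driven luciferase reporter | input = 1000 cells per well | detection = luciferase luminescence | dosing = single point, 20 µM final compound, 1% DMSO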
Casp3 UBC13 ctr: CASP3 inhibitor validation, counterassay for project on UBE2N polyubiquitination blockers, biochemical, one dose. shares compounds with UBC13 polyUb. AID 488856, 2010. 1,400 tested, 4% active. inhibition, % at 20 µM. Recombinant caspase-3, Caspase-Glo 3/7 luminescence, 60 min;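 active = mean inhibition across replicates above about 26%, limit read from the data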;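 note: plate controls were DMSO with caspase-3 for no effect and DMSO wells lacking enzyme for full effect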
UBC13 confirm: UBC13 polyubiquitination inhibitors, single-point retest, confirmation, biochemical, TR-FRET, single concentration; shares compounds with UBC13 polyUb; inhibition, % at 10 µM; 1,400 tested, 68% active; in the data active = inhibition above about 45%; inconclusive = no clear call, values can overlap the other calls
* marks the source's active call; other numbers are inactive results; ? = inconclusive; nt = not tested or not shown. Hits are enriched below; roughly 4.1% of the tested compounds scored in any of these assays.

SMILES | Apaf-1 inh | CHOP UPR activ | Mdm2-MdmX inh | UBC13 polyUb | UPR XBP1 act | Casp3 UBC13 ctr | UBC13 confirm
CN=C1SC(CC(=O)Nc2cc(Cl)ccc2Cl)C(=O)N1C (stereo unspecified) | -8 | -1 | 12 | 5 | 1 | nt | nt
C#CCOCCOCCOCCNc1nc(N2CCN(C(=O)[C@H](CCCCN)n3cc(CN)nn3)CC2)nc(N2CCN(C(=O)[C@H](CCCN=C(N)N)n3cc(C(N)[C@H](C)CC)nn3)CC2)n1 (stereo partly specified) | 35 | 0 | -10 | 92* | 6 | 2 | 103*
NC(=O)c1ccc[n+](CC(=O)c2ccc(F)cc2)c1 | -8 | -2 | -2 | 3 | -1 | nt | nt
COc1ccccc1C(CC(=O)Nc1ccc(Cl)cc1)c1ccc(OC(C)C)cc1 (stereo unspecified) | 1 | 2 | 18 | -8 | -1 | nt | nt
CC(C)C[C@H](N)c1cn([C@@H](Cc2cc3ccccc3[nH]2)C(=O)N2CCNCC2)nn1 | -12 | 2 | -23 | 72* | 1 | 7 | 77*
CCn1c(=O)c(C(=O)NCCN2CCCCC2)c(O)c2ccccc21 | 0 | 2 | 46 | 48* | 8 | 1 | 55*
CCCCCCN1Cc2ccccc2C1 | 3 | 1 | -11 | -3 | -2 | nt | nt
Cc1[nH]c2ccccc2c1/C=N/NC(=O)CCC(=O)NCc1ccccc1 | 9 | -1 | -14 | 4 | 2 | nt | nt
COc1ccccc1NC(=O)CN1CCC(n2c(C)nc3cc(F)ccc32)CC1 | 14 | 0 | 25 | 104* | 6 | 2 | 112*
CCCCOC(=O)c1cccnc1 | 2 | -1 | 12 | 3 | 1 | nt | nt
O=C(COC(=O)c1ccccc1NCCO)NCC1CCCCC1 | 5 | -1 | -3 | 1 | -1 | nt | nt
CCOc1cc(/C=N/NC(=O)C(=O)NCCCOC(C)C)cc(Br)c1O | -173 | 2 | -36 | 0 | -1 | nt | nt
COc1ccc(C2=CSC3=C(C(=O)c4cccc(S(=O)(=O)N(C)C)c4)CCN23)cc1 | 3 | -1 | 22 | 4 | -1 | nt | nt
Cc1ccc(C)c(OCC(O)CN2CCN(CCN3C(=O)c4cccc5cccc(c45)C3=O)CC2)c1 (stereo unspecified) | 19 | 1 | 18 | 84* | -2 | 3 | 101*
Cc1ccc(C(=O)N/C(=C\c2ccc(-c3cccc([N+](=O)[O-])c3)o2)C(=O)NCCCN(C)C)cc1 | 1 | -1 | 39 | 48* | -6 | -2 | 63*
CSCCC(NC(=O)c1ccccc1Br)C(=O)NNC(=O)c1csc(N2CCOCC2)n1 (stereo unspecified) | 1 | 0 | 13 | 50* | 1 | -1 | 52*
O=C(NNC(=O)c1nn(-c2ccc(F)cc2)ccc1=O)c1ccc(Cl)cc1 | -17 | 1 | 15 | 71* | -3 | -3 | 88*
O=C(COC(=O)CCc1ccc(S(=O)(=O)N2CCOCC2)cc1)NCc1ccccc1 | -4 | 1 | 23 | 1 | -2 | nt | nt
Cc1ccc(NC(=S)NCc2cccs2)cc1 | -1 | 5 | 10 | 52* | -5 | 2 | 6
Cc1ccc(N(C(=O)c2snc(C(N)=O)c2N)C(C(=O)NCc2ccccc2)c2ccncc2)c(C)c1 (stereo unspecified) | 33 | 1 | 7 | 19 | 1 | nt | nt
O=C(NCc1cccnc1)c1cn(-c2ccccc2)nc1-c1ccccc1 | -8 | 2 | -12 | 9 | 1 | nt | nt
CN1CCc2c(sc3c2C(=O)NC(c2cn(Cc4ccccc4)c4ccccc24)N3)C1 (stereo unspecified) | 17 | 0 | 18 | 51* | 4 | -2 | 64*
CC(=O)O[C@]1(C(C)=O)CC[C@H]2[C@@H]3C=CC4=CC(=O)C=C[C@]4(C)[C@H]3CC[C@@]21C | 10 | -2 | -3 | -3 | -3 | nt | nt
CN(NC(=O)c1ccc(Cl)cc1)c1ncc(C(F)(F)F)cc1Cl | -1 | 1 | 14 | 2 | 0 | nt | nt
COc1ccc(NC(=O)C2CCN(S(=O)(=O)c3cccc4nonc34)CC2)cc1 | 0 | 1 | 12 | 4 | -4 | nt | nt
SMILES | Apaf-1 inh | CHOP UPR activ | Mdm2-MdmX inh | UBC13 polyUb | UPR XBP1 act | Casp3 UBC13 ctr | UBC13 confirm
O=C(NCCc1ccccc1)C1CCC(CNS(=O)(=O)c2cccs2)CC1 (stereo unspecified) | -1 | -1 | 1 | 5 | -2 | nt | nt
COC(=O)Cc1[nH]n(-c2nc3ccccc3s2)c(=O)c1C(C)=Nc1ccc(Cl)cc1 | -8 | -11 | -22 | -1 | -6 | nt | nt
COCCCn1c(=NC(C)=O)c(C#N)cc2c(=O)n3cccc(C)c3nc21 | 10 | -1 | 10 | -10 | 0 | nt | nt
Cc1ccc(CN2CCC(CNC(=O)c3ccc(NC(=O)C4=CSCCO4)cc3)CC2)cc1 | -3 | 1 | 21 | 72* | 5 | -1 | 96*
C=C(C)COc1ccc(-c2[nH]ncc2Oc2cccc(OC)c2)c(O)c1 | 24 | 1 | 24 | 68* | 3 | -4 | 68*
COCc1cc(=O)[nH]c(Nc2nc3ccccc3o2)n1 | 7 | 20 | 20 | 81* | 3 | 43* | 81*
CC(=O)Nc1ccc2c(c1)C(=O)N(c1cccc(C)c1)C2=O | -12 | 2 | -9 | 46* | 3 | 2 | 40
CCOc1ccccc1NC(=O)C(OC(=O)c1ccc(NC(=O)CC#N)cc1)c1ccccc1 (stereo unspecified) | 29 | -1 | -1 | 34 | -1 | nt | nt
C#CCOCCOCCOCCNc1nc(N2CCN(C(=O)[C@H](CCCN=C(N)N)n3cc(C(N)[C@H](C)CC)nn3)CC2)nc(N2CCN(C(=O)[C@H](CCCN=C(N)N)n3cc(C(N)[C@@H](C)CC)nn3)CC2)n1 (stereo partly specified) | 36 | 1 | -15 | 74* | -4 | -1 | 56*
C[C@]12CCC(=O)C=C1C=C[C@@H]1[C@@H]2CC[C@@]2(C)[C@H]1CC[C@@]21CCC(=O)O1 | 2 | 0 | 8 | 76* | 2 | -1 | 8
Cc1ccc(C(=O)NC(=S)Nc2c(C)ccc3nsnc23)cc1 | 15 | -1 | 25 | -20 | -2 | nt | nt
COc1ccccc1NS(=O)(=O)c1ccc2c(c1)OCCO2 | -4 | 0 | 2 | -2 | 1 | nt | nt
Cc1cccc(Nc2cc(C)c3c(O)cccc3n2)c1C | 27 | 4 | 43 | 74* | 14 | 0 | 58*
O=C(CSc1nc2ccsc2c(=O)n1Cc1ccc(C(=O)O)cc1)NCC1CCCO1 (stereo unspecified) | 4 | 3 | -31 | 69* | 0 | -4 | 77*
O=C(Nc1cccc2nsnc12)c1ccc(-c2cccc(Cl)c2)o1 | 40 | 3 | 18 | 49* | 0 | 32* | 8
COc1ccc(Cl)cc1NC(=O)CN1CCC(n2nnc3cc(C)ccc32)CC1 | 24 | 1 | 25 | 46* | -4 | -1 | 51*
O=C(CCC(=O)N1CCOc2ccc(Cl)cc21)NCCCN1CCN(c2ccccc2F)CC1 | 19 | 0 | 48 | 62* | -1 | 2 | 43
